Assay results: ChEMBL document CHEMBL1138354, “2-(2'-((dimethylamino)methyl)-4'-(fluoroalkoxy)-phenylthio)benzenamine derivatives as serotonin transporter imaging agents” (J Med Chem, 2007)

Legend:
Kidney [1] = experiment: Biodistribution in iv dosed rat kidney after 60 mins; type: ADME, organism-based; details: in vivo, 1 h
Outline: (§1)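 [18F]-labeled tracer was given to rats under isoflurane anesthesia: 0.2 ml sterile water with 1 mg/mL BSA and 10–100 μCi, into the femoral vein. Three rats per group. Animals were killed by cervical dislocation under anesthesia at the stated time. Organs were removed, weighed and counted. Uptake was calculated as percent dose against a 1% aliquot of the injected dose counted alongside.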

Bone [2] = experiment: Biodistribution in iv dosed rat bone after 120 mins; type: ADME, organism-based, Bone element; details: in vivo, 2 h; outline: as §1
Muscle tissue [3] = experiment: Biodistribution in iv dosed rat muscle after 2 mins; type: ADME, organism-based; details: in vivo; outline: as §1
Blood [4] = experiment: Biodistribution in iv dosed rat blood after 240 mins; type: ADME, organism-based; details: in vivo, 4 h; outline: as §1
Muscle tissue [5] = experiment: Biodistribution in iv dosed rat muscle after 240 mins; type: ADME, organism-based; details: in vivo, 4 h; outline: as §1
Heart [6] = experiment: Biodistribution in iv dosed rat heart after 240 mins; type: ADME, organism-based; details: in vivo, 4 h; outline: as §1
Spleen [7] = experiment: Biodistribution in iv dosed rat spleen after 60 mins; type: ADME, organism-based; details: in vivo, 1 h
Striatum [8] = experiment: Biodistribution in iv dosed rat striatum assessed as radioactivity after 2 mins; type: ADME, organism-based; details: in vivo
Nucleic Acid [9] = experiment: Ratio of drug level in cortex to cerebellum in rat assessed as radioactivity after 240 mins; type: ADME, tissue-based; details: in vivo, 4 h
Nucleic Acid [10] = experiment: Ratio of drug level in cortex to cerebellum in rat assessed as radioactivity after 30 mins; type: ADME, tissue-based; details: in vivo, 0.5 h
Outline: (§2)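 Groups of three normal rats under isoflurane received the [18F] tracer (10–100 μCi in 0.2 ml sterile water containing 1 mg/mL BSA) into the femoral vein. They were killed by cervical dislocation under anesthesia at the stated time. Cortex, striatum, hippocampus, hypothalamus and cerebellum were dissected, weighed and gamma-counted. %dose/g was set against a 100-fold diluted dose aliquot, and each region was divided by cerebellum.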

Nucleic Acid [11] = experiment: Ratio of drug level in cortex to cerebellum in rat assessed as radioactivity after 2 mins; type: ADME, tissue-based; details: in vivo
Liver [12] = experiment: Biodistribution in iv dosed rat liver after 120 mins; type: ADME, organism-based; details: in vivo, 2 h; outline: as §1
Nucleic Acid [13] = experiment: Ratio of drug level in hippocampus to cerebellum in rat assessed as radioactivity after 60 mins; type: ADME, tissue-based; details: in vivo, 1 h
Lung [14] = experiment: Biodistribution in iv dosed rat lungs after 240 mins; type: ADME, organism-based; details: in vivo, 4 h; outline: as §1
Zone of skin [15] = experiment: Biodistribution in iv dosed rat skin after 60 mins; type: ADME, organism-based; details: in vivo, 1 h
Heart [16] = experiment: Biodistribution in iv dosed rat heart after 2 mins; type: ADME, organism-based; details: in vivo; outline: as §1
Nucleic Acid [17] = experiment: Ratio of drug level in hypothalamus to cerebellum in rat after 30 mins; type: ADME, tissue-based; details: in vivo, 0.5 h
Outline: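 Rats, 3 per group, given ¹⁸F tracer (10–100 μCi, 0.2 ml sterile water with 1 mg/mL BSA) into the femoral vein under isoflurane. Brain regions, including hypothalamus, striatum and cerebellum, dissected, weighed and counted. % dose/g calculated against a 1% diluted aliquot of the dose. Region/cerebellum ratio is region %dose/g divided by cerebellum %dose/g. SD of the ratio propagated from both means and SDs.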

Lung [18] = experiment: Biodistribution in iv dosed rat lungs after 60 mins; type: ADME, organism-based; details: in vivo, 1 h; outline: as §1
Liver [19] = experiment: Biodistribution in iv dosed rat liver after 240 mins; type: ADME, organism-based; details: in vivo, 4 h; outline: as §1
Blood [20] = experiment: Biodistribution in iv dosed rat blood after 30 mins; type: ADME, organism-based; details: in vivo, 0.5 h; outline: as §1
Nucleic Acid [21] = experiment: Ratio of drug level in cortex to cerebellum in rat assessed as radioactivity after 60 mins; type: ADME, tissue-based; details: in vivo, 1 h
Kidney [22] = experiment: Biodistribution in iv dosed rat kidney after 2 mins; type: ADME, organism-based; details: in vivo; outline: as §1
Liver [23] = experiment: Biodistribution in iv dosed rat liver after 30 mins; type: ADME, organism-based; details: in vivo, 0.5 h; outline: as §1
Brain = experiment: Biodistribution in iv dosed rat brain after 240 mins; type: ADME, organism-based; details: in vivo, 4 h; outline: as §1
Heart [24] = experiment: Biodistribution in iv dosed rat heart after 120 mins; type: ADME, organism-based; details: in vivo, 2 h; outline: as §1
Lung [25] = experiment: Biodistribution in iv dosed rat lungs after 30 mins; type: ADME, organism-based; details: in vivo, 0.5 h; outline: as §1
Nucleic Acid [26] = experiment: Ratio of drug level in hypothalamus to cerebellum in rat assessed as radioactivity after 240 mins; type: ADME, tissue-based; details: in vivo, 4 h
Bone [27] = experiment: Biodistribution in iv dosed rat bone after 240 mins; type: ADME, organism-based, Bone element; details: in vivo, 4 h; outline: as §1
Nucleic Acid [28] = experiment: Ratio of drug level in hippocampus to cerebellum in rat assessed as radioactivity after 240 mins; type: ADME, tissue-based; details: in vivo, 4 h
Nucleic Acid [29] = experiment: Ratio of drug level in striatum to cerebellum in rat assessed as radioactivity after 120 mins; type: ADME, tissue-based; details: in vivo, 2 h; outline: as §2
Spleen [30] = experiment: Biodistribution in iv dosed rat spleen after 120 mins; type: ADME, organism-based; details: in vivo, 2 h
Outline: (§3)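 Rats, 3 per group, under isoflurane. ¹⁸F tracer (10–100 μCi) in 0.2 ml sterile water with 1 mg/mL BSA injected into the femoral vein. Killed by cervical dislocation under anesthesia at the stated time. Organs removed, weighed and counted. % dose/organ calculated against counts of a 1% diluted aliquot of the injected dose.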

Muscle tissue [31] = experiment: Biodistribution in iv dosed rat muscle after 60 mins; type: ADME, organism-based; details: in vivo, 1 h; outline: as §1
Striatum [32] = experiment: Biodistribution in iv dosed rat striatum assessed as radioactivity after 30 mins; type: ADME, organism-based; details: in vivo, 0.5 h
Zone of skin [33] = experiment: Biodistribution in iv dosed rat skin after 2 mins; type: ADME, organism-based; details: in vivo
Striatum [34] = experiment: Biodistribution in iv dosed rat striatum assessed as radioactivity after 60 mins; type: ADME, organism-based; details: in vivo, 1 h
Cortex = experiment: Biodistribution in iv dosed rat cortex assessed as radioactivity after 240 mins; type: ADME, organism-based; details: in vivo, 4 h
Outline: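 Rats received the [18F] tracer under isoflurane anesthesia: 0.2 ml sterile water with 1 mg/mL BSA and 10–100 μCi, into the femoral vein. Three rats per group. After cervical dislocation under anesthesia, the cortex was dissected, weighed and gamma-counted. Percent dose/g was calculated against a 100-fold diluted aliquot of the injected dose.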

Nucleic Acid [35] = experiment: Ratio of drug level in striatum to cerebellum in rat assessed as radioactivity after 240 mins; type: ADME, tissue-based; details: in vivo, 4 h
Liver [36] = experiment: Biodistribution in iv dosed rat liver after 60 mins; type: ADME, organism-based; details: in vivo, 1 h; outline: as §1
Lung [37] = experiment: Biodistribution in iv dosed rat lungs after 120 mins; type: ADME, organism-based; details: in vivo, 2 h; outline: as §1
Kidney [38] = experiment: Biodistribution in iv dosed rat kidney after 30 mins; type: ADME, organism-based; details: in vivo, 0.5 h; outline: as §1
Nucleic Acid [39] = experiment: Ratio of drug level in striatum to cerebellum in rat assessed as radioactivity after 2 mins; type: ADME, tissue-based; details: in vivo
Spleen [40] = experiment: Biodistribution in iv dosed rat spleen after 30 mins; type: ADME, organism-based; details: in vivo, 0.5 h; outline: as §3
Striatum [41] = experiment: Biodistribution in iv dosed rat striatum assessed as radioactivity after 240 mins; type: ADME, organism-based; details: in vivo, 4 h
Muscle tissue [42] = experiment: Biodistribution in iv dosed rat muscle after 120 mins; type: ADME, organism-based; details: in vivo, 2 h; outline: as §1
Nucleic Acid [43] = experiment: Ratio of drug level in cortex to cerebellum in rat assessed as radioactivity after 120 mins; type: ADME, tissue-based; details: in vivo, 2 h; outline: as §2
Kidney [44] = experiment: Biodistribution in iv dosed rat kidney after 120 mins; type: ADME, organism-based; details: in vivo, 2 h; outline: as §1
Kidney [45] = experiment: Biodistribution in iv dosed rat kidney after 240 mins; type: ADME, organism-based; details: in vivo, 4 h; outline: as §1
Spleen [46] = experiment: Biodistribution in iv dosed rat spleen after 2 mins; type: ADME, organism-based; details: in vivo
Nucleic Acid [47] = experiment: Ratio of drug level in striatum to cerebellum in rat assessed as radioactivity after 30 mins; type: ADME, tissue-based; details: in vivo, 0.5 h; outline: as §2
Bone [48] = experiment: Biodistribution in iv dosed rat bone after 2 mins; type: ADME, organism-based, Bone element; details: in vivo; outline: as §1
Zone of skin [49] = experiment: Biodistribution in iv dosed rat skin after 240 mins; type: ADME, organism-based; details: in vivo, 4 h
Lung [50] = experiment: Biodistribution in iv dosed rat lungs after 2 mins; type: ADME, organism-based; details: in vivo; outline: as §1
[51] = Partition coefficient, log P at pH 7.4; type: physicochemical; details: octanol/water
Zone of skin [52] = experiment: Biodistribution in iv dosed rat skin after 30 mins; type: ADME, organism-based; details: in vivo, 0.5 h; outline: as §3
Nucleic Acid [53] = experiment: Ratio of drug level in hippocampus to cerebellum in rat assessed as radioactivity after 2 mins; type: ADME, tissue-based; details: in vivo
Zone of skin [54] = experiment: Biodistribution in iv dosed rat skin after 120 mins; type: ADME, organism-based; details: in vivo, 2 h; outline: as §3
Striatum [55] = experiment: Biodistribution in iv dosed rat striatum assessed as radioactivity after 120 mins; type: ADME, organism-based; details: in vivo, 2 h
Nucleic Acid [56] = experiment: Ratio of drug level in hippocampus to cerebellum in rat assessed as radioactivity after 30 mins; type: ADME, tissue-based; details: in vivo, 0.5 h; outline: as §2
Liver [57] = experiment: Biodistribution in iv dosed rat liver after 2 mins; type: ADME, organism-based; details: in vivo; outline: as §1

CN(C)Cc1cc(OCC[18F])ccc1Sc1ccc(Br)cc1N
Drug uptake (Kidney [1]): 2.44 %ID | Drug uptake (Bone [2]): 9.3 %ID | Drug uptake (Muscle tissue [3]): 18.2 %ID | Drug uptake (Blood [4]): 5.21 %ID | Drug uptake (Muscle tissue [5]): 8.37 %ID | Drug uptake (Heart [6]): 0.12 %ID | Drug uptake (Spleen [7]): 0.68 %ID | Drug uptake (Striatum [8]): 1.02 % ID/g | Ratio (Nucleic Acid [9]): 3.21 | Ratio (Nucleic Acid [10]): 1.95 | Ratio (Nucleic Acid [11]): 1.45 | Drug uptake (Liver [12]): 2.85 %ID | Ratio (Nucleic Acid [13]): 2.21 | Drug uptake (Lung [14]): 2.1 %ID | Drug uptake (Zone of skin [15]): 7.86 %ID | Drug uptake (Heart [16]): 1.38 %ID | Ratio (Nucleic Acid [17]): 2.04 | Drug uptake (Lung [18]): 3.44 %ID | Drug uptake (Liver [19]): 2.13 %ID | Drug uptake (Blood [20]): 5.7 %ID | Ratio (Nucleic Acid [21]): 2.41 | Drug uptake (Kidney [22]): 5.33 %ID | Drug uptake (Liver [23]): 4.58 %ID | Drug uptake (Brain): 1.57 %ID | Drug uptake (Heart [24]): 0.19 %ID | Drug uptake (Lung [25]): 4.63 %ID | Ratio (Nucleic Acid [26]): 4.26 | Drug uptake (Bone [27]): 12.5 %ID | Ratio (Nucleic Acid [28]): 2.99 | Ratio (Nucleic Acid [29]): 2.84 | Drug uptake (Spleen [30]): 0.54 %ID | Drug uptake (Muscle tissue [31]): 15.5 %ID | Drug uptake (Striatum [32]): 1.09 % ID/g | Drug uptake (Zone of skin [33]): 5.3 %ID | Drug uptake (Striatum [34]): 1.27 % ID/g | Drug uptake (Cortex): 0.82 % ID/g | Ratio (Nucleic Acid [35]): 3.84 | Drug uptake (Liver [36]): 3.45 %ID | Drug uptake (Lung [37]): 2.98 %ID | Drug uptake (Kidney [38]): 2.85 %ID | Ratio (Nucleic Acid [39]): 0.96 | Drug uptake (Spleen [40]): 0.7 %ID | Drug uptake (Striatum [41]): 0.98 % ID/g | Drug uptake (Muscle tissue [42]): 10.2 %ID | Ratio (Nucleic Acid [43]): 2.9 | Drug uptake (Kidney [44]): 2 %ID | Drug uptake (Kidney [45]): 1.53 %ID | Drug uptake (Spleen [46]): 1.05 %ID | Ratio (Nucleic Acid [47]): 1.86 | Drug uptake (Bone [48]): 9.88 %ID | Drug uptake (Zone of skin [49]): 6.79 %ID | Drug uptake (Lung [50]): 10.3 %ID | logD [51]: 2.52 | Drug uptake (Zone of skin [52]): 7.06 %ID | Ratio (Nucleic Acid [53]): 0.88 | Drug uptake (Zone of skin [54]): 7.07 %ID | Drug uptake (Striatum [55]): 1.37 % ID/g | Ratio (Nucleic Acid [56]): 1.63 | Drug uptake (Liver [57]): 11.1 %ID
